Data published in paper PMC5651997 (Chemosphere, 2017).

Columns and labels:
D. magna [1] = assay: 48 h acute toxicity test, single chemicals; format: in vivo, Daphnia magna; details: for LC50: read-out: LC50 (μM)(95% CI)
[2] = test system: detoxification and sphingolipid homeostasis genes; assay: qPCR confirmation of differential gene expression; format: in vivo, Daphnia magna; details: 20 or 40 μM atrazine, 96 h, at least one of the concentrations
Summary of the method: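 RNA stabilised and stored at −80°C; 2 μg reverse-transcribed with MMLV. SYBR Green qPCR; efficiency from a 1:1–1:1024 dilution series of pooled untreated and treated samples; triplicate 1:15-diluted samples quantified.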

Daphnia HR96 = details: ref Karimullina et al., 2012; cited from earlier work
detoxification genes = assay: RNA sequencing, differential gene expression after atrazine exposure; format: in vivo, Daphnia magna; details: 40 μM atrazine, 96 h
[3] = 48 h acute toxicity test, single chemicals; format: in vivo, Daphnia magna; details: Daphnia magna, in vivo, LC50 (μM)(95% CI)
D. magna [4] = format: in vivo, Daphnia magna; details: neonates, 48 h, 40 μM atrazine
[5] = neonates (<24 h old), 48 h, chemical individually, (95% CI)
[6] = neonates (<24 h old), 48 h, chemical individually

In the case of `Oc1cc(Cl)ccc1Oc1ccc(Cl)cc1Cl` [triclosan], the Hillslope (D. magna [1]; [5]) is reported as −4.365 (−6.091 to −3.083) and the LC50 (D. magna [1]; [6]) is reported as 1.08 µM.

In the case of `CCNc1nc(Cl)nc(NC(C)C)n1` [atrazine], the “expression of two GSTs, cyp370a9, ADH-A and two sphingomyelinases by qPCR” value [2] is given as “significantly up-regulated”, the “potency for activating Daphnia HR96” value (Daphnia HR96) is given as “greatest potency” and the “logFC, GST 1” value (detoxification genes; glutathione metabolism pathway) is given as 1.33. For the same compound, the “logFC, aminopeptidase” value (detoxification genes; glutathione metabolism pathway) was 1.13, the “number of significantly down-regulated genes” value (detoxification genes; of 26,646 genes identified) was 441 and the “number of significantly up-regulated genes” value (detoxification genes; of 26,646 genes identified) was 675.

In the case of `CCOP(=S)(OCC)Oc1ccc([N+](=O)[O-])cc1` [parathion], the Hillslope (D. magna [1]; [5]) is reported as −4.831 (−8.368 to −1.294) and the LC50 (D. magna [1]; [6]) is reported as 0.0122 µM.

In the case of `CCCCCCCCCc1ccc(O)cc1` [p-nonylphenol], the LC50 [3] is reported as 1.94 µM, the Hillslope (D. magna [1]; Daphnia magna, in vivo) is reported as −5.895 (−8.000 to −3.790) and the “drop of LC50 in atrazine-containing binary mixture vs chemical alone” value (D. magna [4]) is reported as 25%.

With `O=S1OCC2C(CO1)C1(Cl)C(Cl)=C(Cl)C2(Cl)C1(Cl)Cl` (centres unmarked) [endosulfan] the Hillslope (D. magna [1]; [5]) was −8.310 (−10.52 to −6.098) and the “drop of LC50 in atrazine-containing binary mixture vs chemical alone” value (D. magna [4]) was 60%.

For `CC(C)(c1ccc(O)cc1)c1ccc(O)cc1` [BPA, bisphenol A], the Hillslope (D. magna [1]; [5]) was −6.891 (−10.34 to −3.438).

With `CCOP(=S)(OCC)Oc1nc(Cl)c(Cl)cc1Cl` [chlorpyrifos] the Hillslope (D. magna [1]; [5]) was −2.498 (−3.795 to −1.496).
